Measurements taken from ChEMBL document CHEMBL3120069, “Chemical genetics-based discovery of indole derivatives as HCV NS5B polymerase inhibitors” (Eur J Med Chem, 2014).

Assays:
Hepatitis C virus [1] = assay: Antiviral activity against Hepatitis C virus JFH-1 J6 genotype 2a infected in human Huh7.5 cells assessed as inhibition of viral core synthesis at 10 uM by Western blot analysis; format: functional, organism-based; conditions: Hepacivirus hominis, subtype 2a JFH1 J6, Huh-7, TDE = time-dependent effect
In short: (§1)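 J6/JFH1 RNA-transfected Huh7.5 cells on 10 µM compound, lysed at 24, 48, 72 h. HCV core and β-actin probed by Western blot, core intensity normalised to β-actin; T1/2 from the time-response curve.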

Hepatitis C virus [2] = assay: Antiviral activity against Hepatitis C virus Con1 Bart79I genotype 1b expressing NS5A S2204I mutant infected in human Huh7.5 cells assessed as inhibition of viral RNA replication at 10 uM by real time qRT-PCR analysis; format: functional, organism-based; conditions: Hepacivirus hominis, subtype 1b Con1 Bart79I, Huh-7, TDE = time-dependent effect
In short: (§2)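 Huh7.5 cells stably carrying Bart79I genotype 1b subgenomic replicon (G418 750 mg/ml selection, 3 weeks), 3×10⁵ cells/well with DMSO or compound. Dose series over 72 h, or 10 M for increasing periods. Viral and host GAPDH RNA measured by real-time qRT-PCR. EC50 and T1/2 taken from response curves of triplicate experiments.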

Hepatitis C virus [3] = assay: Antiviral activity against Hepatitis C virus Con1 Bart79I genotype 1b expressing YFP infected in human Huh7.5 cells assessed as NS5A S2204I mutant synthesis at 10 uM after 72 hrs by FACS analysis (reference value: 52.2%); format: functional, Hepacivirus hominis, subtype 1b Con1 Bart79I, Huh-7
In short: (§3)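 Huh7.5 cells stably carrying Bart79I-YFP subgenomic replicon (G418 selection), treated with DMSO or compound. Dose series over 5 days (120 h), or 10 M with sampling at 24, 48, 72 h. Cells washed, resuspended in PBS, and NS5A-YFP-positive cells counted by FACS. EC50 and T1/2 taken from response curves.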

Hepatitis C virus [4] = assay: Antiviral activity against Hepatitis C virus Con1 Bart79I genotype 1b expressing YFP infected in human Huh7.5 cells assessed as inhibition of NS5A S2204I mutant synthesis after 120 hrs by FACS analysis; format: functional, organism-based; conditions: subtype 1b Con1 Bart79I; in short: as §3
Hepatitis C virus [5] = assay: Antiviral activity against Hepatitis C virus Con1 Bart79I genotype 1b expressing YFP infected in human Huh7.5 cells assessed as NS5A S2204I mutant synthesis at 1 uM after 120 hrs by FACS analysis (reference value: 66%); format: functional, Hepacivirus hominis, subtype 1b Con1 Bart79I, Huh-7; in short: as §3
Hepatitis C virus [6] = assay: Antiviral activity against Hepatitis C virus Con1 Bart79I genotype 1b infected in human Huh7.5 cells assessed as time required for reducing NS5A S2204I mutant level by half at 10 uM by Western blot analysis; format: functional, organism-based; conditions: Hepacivirus hominis, subtype 1b Con1 Bart79I, Huh-7
In short: (§4)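 Bart79I replicon Huh7.5 cells, 1.5×10⁵/well, treated with DMSO or compound. Dose series for 5 days (120 h), or 10 M for 24, 48, 72 h. Lysed in RIPA with protease inhibitors and protein quantified by Bradford. NS5A and β-actin measured by Western blot, with NS5A normalized to β-actin. EC50 and T1/2 taken from response curves.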

Hepatitis C virus [7] = assay: Antiviral activity against Hepatitis C virus Con1 Bart79I genotype 1b infected in human Huh7.5 cells assessed as inhibition of NS5A S2204I mutant synthesis after 120 hrs by Western blot analysis; format: functional, organism-based; conditions: subtype 1b Con1 Bart79I; in short: as §4
Hepatitis C virus [8] = assay: Antiviral activity against Hepatitis C virus JFH-1 J6 genotype 2a infected in human Huh7.5 cells assessed as time required for reducing viral core level by half at 10 uM by Western blot analysis; format: functional, organism-based; conditions: Hepacivirus hominis, subtype 2a JFH1 J6, Huh-7; in short: as §1
Hepatitis C virus [9] = assay: Antiviral activity against Hepatitis C virus JFH-1 J6 genotype 2a infected in human Huh7.5 cells assessed as inhibition of viral core synthesis after 120 hrs by Western blot analysis; format: functional, organism-based
In short: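 J6/JFH1 RNA-transfected Huh7.5 cells, 1.5 × 10⁵ per well, given DMSO or increasing concentrations for 120 h. RIPA lysates with protease inhibitors, protein by Bradford; HCV core and β-actin by Western blot, core normalised to β-actin. EC50 from dose-response.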

Hepatitis C virus [10] = assay: Antiviral activity against Hepatitis C virus Con1 Bart79I genotype 1b expressing NS5A S2204I mutant infected in human Huh7.5 cells assessed as time required for reducing viral RNA level by half at 10 uM by real time qRT-PCR analysis; format: functional, organism-based; conditions: Hepacivirus hominis, subtype 1b Con1 Bart79I, Huh-7; in short: as §2
[11] = Cytotoxicity against human Huh7.5 cells assessed as cell viability after 72 hrs by MTT assay; format: cell-based, Huh-7

Q: For `C/C(=C\c1c[nH]c2ccc(C#N)cc12)C(=O)Nc1ccc(C(C)(C)C)cc1`, which inhibition (Hepatitis C virus [1]) is on record?
A: tde

Q: And the inhibition (Hepatitis C virus [2])?
A: tde

Q: What about the Activity (Hepatitis C virus [3]) of the same compound?
A: 0.6%

Q: And the inhibition (Hepatitis C virus [4]; Hepacivirus hominis, Huh-7)?
A: Dose-dependent effect

Q: What about the EC50 (Hepatitis C virus [4]; Huh-7, 120 h) of the same compound?
A: 1030 nM

Q: And the Activity (Hepatitis C virus [5])?
A: 38.4%

Q: What about the T1/2 (Hepatitis C virus [6]) of the same compound?
A: 31.7 h

Q: What about the inhibition (Hepatitis C virus [7]; Hepacivirus hominis, Huh-7) of the same compound?
A: Dose-dependent effect

Q: And the EC50 (Hepatitis C virus [7]; Huh-7, 120 h)?
A: 2500 nM

Q: And the T1/2 (Hepatitis C virus [8])?
A: 19.6 h

Q: What about the inhibition (Hepatitis C virus [9]; Hepacivirus hominis, subtype 2a JFH1 J6, Huh-7) of the same compound?
A: Dose-dependent effect

Q: What about the EC50 (Hepatitis C virus [9]; subtype 2a JFH1 J6, Huh-7, 120 h) of the same compound?
A: 2000 nM

Q: What about the T1/2 (Hepatitis C virus [10]) of the same compound?
A: 31.5 h

Q: And the CC50 at 72 h [11]?
A: 61.8 µM
